Casp6 inh: inhibitors of human caspase-6; P55212; purified caspase-6, Z-VEID-R110 cleavage fluorescence; inhibition, % at 12.5 µM; 350,000 compounds, 0.53% hits;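 active means mean inhibition across replicates at least about 35%, with every replicate also reaching that limit, limit read from the data; inconclusive means only one of the two criteria met; inactive means neither criterion met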;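 further: 0% = median of neutral control wells and 100% = no fluorescence left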
NSD2 HMT inh: NSD2 (human) methyltransferase inhibition; O96028; NSD2 peptide methylation, AlphaScreen, 120 min; inhibition, % at 12.5 µM; 310,000 compounds, 0.54% hits; AID 743445; in the data active means inhibition above about 50%
Target sequence (O96028 whole entry, looked up): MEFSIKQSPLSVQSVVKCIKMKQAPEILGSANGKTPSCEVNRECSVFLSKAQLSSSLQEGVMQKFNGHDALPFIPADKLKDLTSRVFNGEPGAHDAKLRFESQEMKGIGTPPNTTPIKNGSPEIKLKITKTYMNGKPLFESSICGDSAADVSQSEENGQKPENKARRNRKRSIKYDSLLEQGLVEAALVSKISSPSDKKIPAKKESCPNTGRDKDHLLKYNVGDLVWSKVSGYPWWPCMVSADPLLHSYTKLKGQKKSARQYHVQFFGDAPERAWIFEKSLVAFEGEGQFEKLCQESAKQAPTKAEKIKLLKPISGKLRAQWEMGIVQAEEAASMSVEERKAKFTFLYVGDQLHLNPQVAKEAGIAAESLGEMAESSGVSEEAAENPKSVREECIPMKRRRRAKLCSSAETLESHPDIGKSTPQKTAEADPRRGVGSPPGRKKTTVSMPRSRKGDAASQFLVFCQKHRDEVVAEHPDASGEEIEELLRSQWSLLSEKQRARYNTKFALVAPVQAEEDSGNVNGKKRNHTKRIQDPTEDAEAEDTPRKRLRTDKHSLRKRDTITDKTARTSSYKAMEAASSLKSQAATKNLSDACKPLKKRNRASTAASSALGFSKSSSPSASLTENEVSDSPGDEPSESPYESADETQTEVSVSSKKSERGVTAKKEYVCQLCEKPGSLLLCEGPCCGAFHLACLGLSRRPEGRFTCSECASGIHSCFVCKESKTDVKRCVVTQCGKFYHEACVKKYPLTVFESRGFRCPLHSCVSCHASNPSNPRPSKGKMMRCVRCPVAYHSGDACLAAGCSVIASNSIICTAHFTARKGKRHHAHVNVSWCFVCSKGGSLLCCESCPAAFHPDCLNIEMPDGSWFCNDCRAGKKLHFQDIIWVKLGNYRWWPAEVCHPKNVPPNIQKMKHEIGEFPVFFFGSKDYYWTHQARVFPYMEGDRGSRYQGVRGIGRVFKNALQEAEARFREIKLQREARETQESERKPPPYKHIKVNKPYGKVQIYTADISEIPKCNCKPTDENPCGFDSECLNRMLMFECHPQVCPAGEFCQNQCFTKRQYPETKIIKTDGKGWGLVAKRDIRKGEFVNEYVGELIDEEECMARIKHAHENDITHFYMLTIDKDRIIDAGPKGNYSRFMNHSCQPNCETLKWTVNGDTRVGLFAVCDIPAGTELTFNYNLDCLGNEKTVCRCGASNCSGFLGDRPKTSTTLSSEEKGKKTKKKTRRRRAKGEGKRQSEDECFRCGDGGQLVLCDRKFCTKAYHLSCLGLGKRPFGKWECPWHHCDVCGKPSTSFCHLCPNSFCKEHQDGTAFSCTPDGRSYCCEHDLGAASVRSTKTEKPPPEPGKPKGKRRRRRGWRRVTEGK
Wnt act: activators of Wnt/beta-catenin signaling; Wnt/beta-catenin reporter cell assay, activator, plate reader; activation, % at 9.35 µM; 300,000 compounds, 1.2% hits; AID 743398; in the data active means activation above about 30%, passing the limit was not always enough; inconclusive means no clear call, values can overlap the other calls;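 further: 0% = neutral control wells and 100% = positive control wells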
XiGFP reactiv: activators of X-chromosome reactivation in mouse fibroblasts; XiGFP mouse fibroblasts, % GFP-positive cells imaging, 3 d; cells co-treated with 5-aza-dC sensitizer; scaled so ellipticine positive control = 100%; activation, % at 7.58 µM; 360,000 compounds, 0.055% hits; AID 743238;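 active means mean normalized replicate activation at least 10% and every replicate at or above 10%; inconclusive means only one of the two criteria met; inactive means mean below 10% and not all replicates reach 10%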;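 further: 0% = median of on-plate neutral control wells and 100% = ellipticine 6 µM median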
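Assay system – SV40-immortalized XiGFP fibroblast cells, line 68-5-11 · Buffer or medium – DMEM supplemented with 5-aza-dC as sensitizing agent · Dosing – one concentration, pinned · Benchmarks – positive control ellipticine, 6 µM final · Times – 3 days compound exposure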
esBAF inh: SWI/SNF esBAF complex inhibition | 350,000 compounds, 2% hits | reporter increase, % at 12.5 µM | mouse ES cells, Bmi1-luciferase knock-in reporter, 24 h; 100% = twice the neutral-well signal; in the data active means activation above about 40%; inconclusive means no clear call, values can overlap the other calls;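 further: 0% = median of the plate's neutral control wells and 100% = double that signal; a rise in the Bmi1 reporter signal indicates esBAF inhibition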
MITF act: increases MITF-driven TRPM1 promoter luciferase signal; SK-MEL-5 TRPM1-promoter luciferase, 24 h; % of positive control, neutral wells = 0; activation, % at 12.5 µM; 300,000 compounds, 0.75% hits; AID 588334;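 active means mean activation of at least 80% with every replicate also reaching 80%; inconclusive means mean reaches 80% but some replicate falls short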;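 further: 0% = neutral control wells and 100% = parthenolide positive control wells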
esBAF Ring1 qPCR: de-represses Ring1 in mouse ESCs, confirming esBAF inhibition; shares compounds with esBAF inh; mouse ESC E14, Ring1 mRNA RT-qPCR fold change; fold change at 33 µM; 550 tested, under 10 active; AID 743176;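 active means Ring1 gene expression raised more than 2-fold over untreated cells in both replicates at either tested dose; inconclusive means only one replicate above 2-fold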;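 further: Ring1 transcript normalised to actin housekeeping signal by TaqMan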
esBAF Fgf4 qPCR: esBAF inhibition confirmed by Fgf4 repression; shares compounds with esBAF inh; mouse ESC E14, Fgf4 mRNA qPCR fold change; hits give low values; Fgf4 expression fold change at 33 µM; 550 compounds, 4% hits;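 active means Fgf4 expression under 0.8 fold of control in both repeat measurements at one or both tested doses; inconclusive means under 0.8 fold in just a single repeat measurement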;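 further: Fgf4 transcript normalised to actin in duplex TaqMan qPCR; cells exposed to compound for 24 h before lysis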
Bmi1 derepress: de-represses Bmi1 in mouse ESCs, confirming esBAF inhibition; shares compounds with esBAF inh; mouse ESE14 ES cells, Bmi1 mRNA qPCR fold; hits give high values; fold change at 33 µM; 550 tested, under 10 active; AID 743180;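 active means Bmi1 expression fold change above 6 at either tested concentration, seen in replicate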;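 further: higher fold means more Bmi1 de-repression and stronger esBAF inhibition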
A549 tox SP: A549 cell cytotoxicity | shares compounds with esBAF inh | plate reader | cell viability change % (negative = cytotoxic), % at 25 µM, hits read low | 550 tested, under 10 active; call rule not given here
HepG2 tox SP: cytotoxicity in HepG2 cells | shares compounds with esBAF inh | plate reader; hits give low values | activity change, negative = inhibition, % at 25 µM | 550 compounds, 4% hits | AID 743189; in the data active means activity change below about -50%
HEK293 cytotox SP: kills or reduces viability of HEK293 cells; 550 compounds, 3% hits; activity change, negative = inhibition, % at 25 µM, hits read low; HEK293 cytotoxicity, plate reader; shares compounds with esBAF inh; AID 743190; in the data active means activity change below about -38%, passing the limit was not always enough
The depositor's hits bear a star; ? = inconclusive; nt = not tested or not shown. Sampled rows, rich in hits. Any-hit rate of the full collection: about 3%.

SMILES	Casp6 inh	NSD2 HMT inh	Wnt act	XiGFP reactiv	esBAF inh	MITF act	esBAF Ring1 qPCR	esBAF Fgf4 qPCR	Bmi1 derepress	A549 tox SP	HepG2 tox SP	HEK293 cytotox SP
COc1ccc(-c2cc(C(=O)Nc3ccc(C(N)=O)cc3)c3ccccc3n2)cc1	-2.3	-0.2	14.2	0.0	57.4*	nt	1.37	?	1.58	-5.1	-5.5	0.7
O=C(Cc1ccncc1)NCC[C@@H]1CC[C@@H](NC(=O)C2CCCC2)[C@@H](CO)O1	-3.1	nt	nt	0.0	-3.1	nt	nt	nt	nt	nt	nt	nt
Cc1ccc2c(CN(C)Cc3cccc(F)c3)cc(=O)oc2c1	0.5	1.2	0.2	-0.1	90.3*	87.6*	0.97	?	1.6	4.0	-5.7	-11.1
CCCN1[C@H](C(=O)NCC)[C@@H](CO)[C@@H]2Cn3c(ccc(-c4ccc(C(=O)N(C)C)cc4)c3=O)[C@@H]21	10.7	nt	nt	-0.1	-3.3	nt	nt	nt	nt	nt	nt	nt
CNC(=O)C[C@H]1CC[C@H]2[C@@H](COc3ccc(NC(=O)Nc4ccc(C)cc4)cc3C(=O)N2C)O1	-2.1	nt	nt	0.0	-1.7	nt	nt	nt	nt	nt	nt	nt
COc1ccc(CN(C)C[C@H]2OCCCC[C@@H](C)Oc3ccc(NC(=O)Nc4cccc5ccccc45)cc3C(=O)N([C@@H](C)CO)C[C@@H]2C)cc1	1.6	nt	nt	0.0	-3.4	nt	nt	nt	nt	nt	nt	nt
C[C@@H]1CCCCO[C@H](CN(C)Cc2ccc3c(c2)OCO3)[C@H](C)CN([C@@H](C)CO)C(=O)c2cc(NC(=O)Nc3ccc(F)cc3)ccc2O1	2.8	nt	nt	-1.1	3.2	nt	nt	nt	nt	nt	nt	nt
C[C@@H]1COCc2cn(nn2)CC[C@@H](Cc2ccccc2)C(=O)N1	nt	nt	nt	0.0	nt	nt	nt	nt	nt	nt	nt	nt
C[C@H]1CN([C@@H](C)CO)C(=O)c2cc(Br)cnc2O[C@H]1CN(C)C(=O)NC1CCCC1	nt	nt	nt	-0.1	0.1	nt	nt	nt	nt	nt	nt	nt
Cc1ccc2c(COC(=O)C34CC5CC(CC(C5)C3)C4)cc(=O)oc2c1	nt	-0.9	nt	?	95.8*	102.9*	1.3	0.883	1.49	0.2	-18.2	-4.8
COc1ccccc1NC(=O)N1CCCCN2[C@@H](CO)[C@@H](c3ccc(C#CC4CC4)cc3)[C@@H]2C1	2.7	nt	nt	nt	nt	nt	nt	nt	nt	nt	nt	nt
O=C(c1cc2c(s1)-c1ccccc1OC2)N1CCCC1	-0.9	nt	55.4*	0.4	76.5*	34.4	1.11	0.966	2.01	-5.8	21.1	-26.4
CCn1cnc2cc(NCc3ccc(OC)cc3)ccc21	nt	-2.8	nt	nt	56.3*	57.5	0.999	?	1.24	-5.4	-32.1	-9.5
COC(=O)[C@]1(Cc2ccccc2)N=C(c2ccc(OCCCO)cc2)O[C@@H]1c1ccccc1N=[N+]=[N-]	0.8	nt	nt	nt	nt	nt	nt	nt	nt	nt	nt	nt
CC(C)CC#Cc1ccc([C@H]2[C@@H](CO)N3C(=O)CN(C(=O)NC(C)C)C[C@H]23)cc1	nt	nt	nt	0.2	nt	nt	nt	nt	nt	nt	nt	nt
CNC(=O)c1ccc(-c2ccccc2)s1	nt	27.0	2.9	nt	57.9*	32.1	1.01	?	1.11	-4.1	35.6	4.8
CNC[C@@H]1OCCCC[C@H](C)Oc2ccc(NC(=O)c3ccccc3)cc2C(=O)N([C@@H](C)CO)C[C@H]1C	1.2	nt	nt	-0.6	2.8	nt	nt	nt	nt	nt	nt	nt
Cc1cc(C)c2nc(-c3ccccc3)ccc2c1	-0.9	nt	14.0	0.0	62.7*	nt	0.928	?	1.58	-12.8	-17.3	-8.5

Compound activity from PubChem BioAssay.
